Test results from ChEMBL document CHEMBL2010770, “Dimeric 3,5-bis(benzylidene)-4-piperidones: a novel cluster of tumour-selective cytotoxins possessing multidrug-resistant properties” (Eur J Med Chem, 2012).
Activity calls are given as the source filed them. No cut-off for these calls is given here.

How the values were obtained:
SW-620 = assay: Cytotoxicity against human SW620 cells; type: functional, cell-based
Outline: (§1)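 Human colon cancer and leukaemia line panel. Compounds tested from 10^-4 to 10^-8 M, and IC50 values determined.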

HL-60(TB) = assay: Cytotoxicity against human HL-60(TB) cells; type: functional, cell-based; outline: as §1
HSC-4 [1] = assay: Selectivity index, ratio of CC50 for human normal cells to CC50 for human HSC4 cells; type: functional
HSC-2 [2] = assay: Selectivity index, ratio of CC50 for human normal cells to CC50 for human HSC2 cells; type: functional
HSC-2 [3] = assay: Cytotoxicity against human HSC2 cells after 48 hrs; type: functional; conditions: HSC-2, 48 h
Outline: (§2)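 Human HSC-2, HSC-3, HSC-4 squamous carcinoma and HL-60 promyelocytic leukaemia cells incubated with compound for 48 h. CC50, the concentration killing 50% of cells, read from a dose–response curve.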

HT-29 = assay: Cytotoxicity against human HT-29 cells; type: functional, cell-based; outline: as §1
CCRF-CEM = assay: Growth inhibition of human CEM cells; type: functional, cell-based
[4] = biological target: T1, ATP-dependent translocase ABCB1 (Homo sapiens, UniProt P08183); assay: Inhibition of human MDR1-mediated multidrug resistant in mouse L5178Y cells at 40 uM treated 10 mins before rhodamine 123 challenge measured after 20 mins relative to control; type: cell-based
Outline: (§3)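 Compounds in DMSO were added at room temperature to mdr1-transfected and parental L5178Y cells. After 10 min, rhodamine 123 was added, followed by 20 min at 37 °C. Cellular rhodamine fluorescence was measured and expressed as fluorescence activity ratio (FAR); FAR >1 indicates MDR reversal.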

HL-60 [5] = assay: Selectivity index, ratio of CC50 for human normal cells to CC50 for human HL60 cells; type: functional
HSC-3 [6] = assay: Selectivity index, ratio of CC50 for human normal cells to CC50 for human HSC3 cells; type: functional
HL-60 [7] = assay: Cytotoxicity against human HL60 cells after 48 hrs; type: functional; conditions: HL-60, 48 h; outline: as §2
HCC 2998 = assay: Cytotoxicity against human HCC2998 cells; type: functional, cell-based; outline: as §1
MOLT-4 = assay: Growth inhibition of human Molt4/C8 cells; type: functional, cell-based
RPMI-8226 = assay: Cytotoxicity against human RPMI8226 cells; type: functional, cell-based; outline: as §1
L1210 = assay: Growth inhibition of mouse L1210 cells; type: functional, cell-based
HSC-4 [8] = assay: Cytotoxicity against human HSC4 cells after 48 hrs; type: functional; conditions: HSC-4, 48 h; outline: as §2
[9] = Cytotoxicity against human HGF cells after 48 hrs; type: cell-based
Outline: (§4)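 Cells were exposed to a dose range for 48 h, following a literature method. CC50 was read from the dose–response curve.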

HSC-3 [10] = assay: Cytotoxicity against human HSC3 cells after 48 hrs; type: functional; conditions: HSC-3, 48 h; outline: as §2
[11] = Cytotoxicity against human HPLF cells after 48 hrs; type: cell-based; outline: as §4
HCT-116 = assay: Cytotoxicity against human HCT116 cells; type: functional, cell-based; outline: as §1
COLO 205 = assay: Cytotoxicity against human COLO205 cells; type: functional, cell-based; outline: as §1
HCT-15 = assay: Cytotoxicity against human HCT15 cells; type: functional, cell-based; outline: as §1
[12] = biological target: T1, ATP-dependent translocase ABCB1; assay: Inhibition of human MDR1-mediated multidrug resistant in mouse L5178Y cells at 4 uM treated 10 mins before rhodamine 123 challenge measured after 20 mins relative to control; type: cell-based; outline: as §3
K562 = assay: Cytotoxicity against human K562 cells; type: functional, cell-based; outline: as §1
KM12 = assay: Cytotoxicity against human KM12 cells; type: functional, cell-based; outline: as §1
HSC-2 [13] = assay: Ratio of melphalan CC50 to compound CC50 for human HSC2 cells; type: functional
HSC-4 [14] = assay: Ratio of melphalan CC50 to compound CC50 for human HSC4 cells; type: functional
HSC-3 [15] = assay: Ratio of melphalan CC50 to compound CC50 for human HSC3 cells; type: functional

T1 sequence (P08183 whole entry): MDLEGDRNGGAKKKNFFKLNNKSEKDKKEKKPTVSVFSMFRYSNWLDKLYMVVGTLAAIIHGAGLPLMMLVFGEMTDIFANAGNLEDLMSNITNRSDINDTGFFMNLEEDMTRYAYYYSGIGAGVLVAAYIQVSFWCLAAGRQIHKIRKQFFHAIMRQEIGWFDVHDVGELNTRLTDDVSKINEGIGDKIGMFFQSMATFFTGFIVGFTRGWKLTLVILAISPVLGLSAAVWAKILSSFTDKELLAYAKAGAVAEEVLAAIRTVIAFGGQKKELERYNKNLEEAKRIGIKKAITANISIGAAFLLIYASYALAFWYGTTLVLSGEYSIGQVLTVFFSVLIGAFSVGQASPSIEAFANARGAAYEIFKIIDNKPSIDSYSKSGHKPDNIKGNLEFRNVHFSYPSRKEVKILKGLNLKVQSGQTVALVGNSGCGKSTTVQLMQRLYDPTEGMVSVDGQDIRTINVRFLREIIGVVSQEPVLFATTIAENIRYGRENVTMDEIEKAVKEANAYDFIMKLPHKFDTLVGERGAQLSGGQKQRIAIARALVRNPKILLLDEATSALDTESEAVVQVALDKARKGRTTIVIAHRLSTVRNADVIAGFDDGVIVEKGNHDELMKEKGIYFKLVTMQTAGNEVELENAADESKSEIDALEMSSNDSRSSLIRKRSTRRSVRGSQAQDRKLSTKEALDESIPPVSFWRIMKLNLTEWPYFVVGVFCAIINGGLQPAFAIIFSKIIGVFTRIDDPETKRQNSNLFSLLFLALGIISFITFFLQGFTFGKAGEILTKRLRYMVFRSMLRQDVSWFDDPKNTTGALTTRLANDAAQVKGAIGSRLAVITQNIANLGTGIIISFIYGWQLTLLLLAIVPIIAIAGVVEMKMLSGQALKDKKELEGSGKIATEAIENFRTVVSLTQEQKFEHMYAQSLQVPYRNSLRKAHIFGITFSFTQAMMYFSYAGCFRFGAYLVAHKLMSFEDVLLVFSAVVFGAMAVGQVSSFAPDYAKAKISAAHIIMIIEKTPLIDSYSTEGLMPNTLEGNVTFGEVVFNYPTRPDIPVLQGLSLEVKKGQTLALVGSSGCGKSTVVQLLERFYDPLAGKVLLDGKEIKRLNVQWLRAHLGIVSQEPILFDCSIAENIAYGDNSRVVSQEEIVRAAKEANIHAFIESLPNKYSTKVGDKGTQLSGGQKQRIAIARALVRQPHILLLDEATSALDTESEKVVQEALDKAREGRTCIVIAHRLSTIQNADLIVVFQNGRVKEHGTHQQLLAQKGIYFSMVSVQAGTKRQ

| SMILES | IC50 (SW-620) | IC50 (HL-60(TB)) | Ratio (HSC-4 [1]) | Ratio (HSC-2 [2]) | CC50 (HSC-2 [3]) | IC50 (HT-29) | growth inhibition (GI) (CCRF-CEM) | Ratio [4] | Ratio (HL-60 [5]) | Ratio (HSC-3 [6]) | CC50 (HL-60 [7]) | growth inhibition (GI) (MOLT-4) | IC50 (RPMI-8226) | growth inhibition (GI) (L1210) | CC50 (HSC-4 [8]) | CC50 at 48 h [9] | CC50 (HSC-3 [10]) | CC50 at 48 h [11] | IC50 (HCT-116) | Ratio [12] | also measured |
| --- | --- | --- | --- | --- | --- | --- | --- | --- | --- | --- | --- | --- | --- | --- | --- | --- | --- | --- | --- | --- | --- |
| O=c1[nH]cc(F)c(=O)[nH]1 [FLUOROURACIL] | 380 µM | > 2510 µM | – | – | – | – | – | – | – | – | – | – | – | – | – | – | – | – | – | – | – |
| O=C1/C(=C/c2ccccc2)CN(C(=O)CCC(=O)N2C/C(=C\c3ccccc3)C(=O)/C(=C/c3ccccc3)C2)C/C1=C\c1ccccc1 | 0.26 µM | 0.27 µM | 38.2 | 92.6 | 0.099 µM | 0.24 µM | Active | 60 | 22.4 | 39.9 | 0.41 µM | Active | 0.06 µM | Active | 0.24 µM | 10 µM | 0.23 µM | 16 µM | 0.14 µM | 35 | IC50 (HCC 2998): 0.23 µM; IC50 (COLO 205): 0.39 µM; IC50 (HCT-15): 0.38 µM; IC50 (K562): 0.22 µM; IC50 (KM12): 0.3 µM |
| O=C1/C(=C/c2ccccc2)CN(C(=O)C#CC(=O)N2C/C(=C\c3ccccc3)C(=O)/C(=C/c3ccccc3)C2)C/C1=C\c1ccccc1 | 0.2 µM | 0.25 µM | 8.46 | 41.4 | 0.19 µM | 0.2 µM | Active | 45.7 | 9.05 | 16.1 | 0.87 µM | Active | 0.08 µM | Active | 0.93 µM | 8.5 µM | 0.49 µM | 13 µM | 0.12 µM | 42 | IC50 (HCC 2998): 0.41 µM; IC50 (COLO 205): 0.25 µM; IC50 (HCT-15): 0.39 µM; IC50 (K562): 0.3 µM; IC50 (KM12): 0.28 µM |
| O=C1/C(=C/c2ccccc2)CN(C(=O)c2cccc(C(=O)N3C/C(=C\c4ccccc4)C(=O)/C(=C/c4ccccc4)C3)c2)C/C1=C\c1ccccc1 | 0.36 µM | 2.04 µM | 4.54 | 11.3 | 3.2 µM | 0.55 µM | Active | 61.3 | 5.5 | 5.76 | 6.6 µM | Active | 0.73 µM | Active | 8 µM | 42 µM | 6.3 µM | 46 µM | 0.2 µM | 38.9 | IC50 (COLO 205): 2.4 µM; IC50 (HCT-15): 1.7 µM; IC50 (K562): 1.55 µM; IC50 (KM12): 0.35 µM |
| O=C1/C(=C/c2ccccc2)CN(C(=O)CCCC(=O)N2C/C(=C\c3ccccc3)C(=O)/C(=C/c3ccccc3)C2)C/C1=C\c1ccccc1 | – | – | 13 | 34.8 | 0.071 µM | – | Active | 73.4 | 6.33 | 14.5 | 0.39 µM | Active | – | Active | 0.19 µM | 2.9 µM | 0.17 µM | 3.9 µM | – | 50.2 | – |
| N[C@@H](Cc1ccc(N(CCCl)CCCl)cc1)C(=O)O [MELPHALAN] | – | – | 6.56 | 24.1 | 8.7 µM | – | – | – | 150 | 8.4 | 1.4 µM | – | – | – | 32 µM | – | 25 µM | – | – | – | – |
| O=C1/C(=C/c2ccccc2)CN(C(=O)/C=C/C=C/C(=O)N2C/C(=C\c3ccccc3)C(=O)/C(=C/c3ccccc3)C2)C/C1=C\c1ccccc1 | – | – | 5.47 | 13.5 | 2.6 µM | – | Active | 44.3 | 4.73 | 4.12 | 7.4 µM | Active | – | Active | 6.4 µM | 39 µM | 8.5 µM | 47 µM | – | 48.6 | – |
| O=C1/C(=C/c2ccccc2)CN(C(=O)/C=C/C(=O)N2C/C(=C\c3ccccc3)C(=O)/C(=C/c3ccccc3)C2)C/C1=C\c1ccccc1 | 0.22 µM | 0.45 µM | 25.7 | 191 | 0.078 µM | 0.25 µM | Active | 52.9 | 12.4 | 24 | 1.2 µM | Active | 0.05 µM | Active | 0.58 µM | 17 µM | 0.62 µM | 22 µM | 0.13 µM | 37.2 | IC50 (HCC 2998): 0.22 µM; IC50 (COLO 205): 0.56 µM; IC50 (HCT-15): 0.83 µM; IC50 (K562): 0.32 µM; IC50 (KM12): 0.21 µM |
| O=C1/C(=C/c2ccccc2)CN(C(=O)c2ccccc2C(=O)N2C/C(=C\c3ccccc3)C(=O)/C(=C/c3ccccc3)C2)C/C1=C\c1ccccc1 | 0.3 µM | 0.21 µM | 60 | 189 | 0.026 µM | 0.17 µM | Active | 51.5 | 44.7 | 64.7 | 0.11 µM | Active | 0.06 µM | Active | 0.082 µM | 5.7 µM | 0.076 µM | 8.5 µM | 0.03 µM | 46.5 | Ratio (HSC-2 [13]): 335; Ratio (HSC-4 [14]): 390; IC50 (HCC 2998): 0.2 µM; IC50 (COLO 205): 0.21 µM; IC50 (HCT-15): 0.35 µM; Ratio (HSC-3 [15]): 329; IC50 (K562): 0.21 µM; IC50 (KM12): 0.21 µM |
| O=C1/C(=C/c2ccccc2)CN(C(=O)C(=O)N2C/C(=C\c3ccccc3)C(=O)/C(=C/c3ccccc3)C2)C/C1=C\c1ccccc1 | 0.07 µM | 0.2 µM | 16.3 | 38.4 | 0.085 µM | 0.17 µM | Active | 41.1 | 29.6 | 21.7 | 0.11 µM | Active | 0.25 µM | Active | 0.2 µM | 3.8 µM | 0.15 µM | 5.3 µM | 0.03 µM | 19.3 | IC50 (HCC 2998): 0.19 µM; IC50 (COLO 205): 0.36 µM; IC50 (HCT-15): 0.3 µM; IC50 (K562): 0.2 µM; IC50 (KM12): 0.04 µM |
| O=C1/C(=C/c2ccccc2)CN(C(=O)CCCCCCC(=O)N2C/C(=C\c3ccccc3)C(=O)/C(=C/c3ccccc3)C2)C/C1=C\c1ccccc1 | – | – | 16.8 | 61.2 | 0.17 µM | – | Active | 55.7 | 8 | 49.5 | 1.3 µM | Active | – | Active | 0.62 µM | 13 µM | 0.21 µM | 17 µM | – | 49.2 | – |
